Experimental data taken from ChEMBL document CHEMBL1146820, “Parallel solid-phase synthesis of disubstituted (5-biphenyltetrazolyl) hydantoins and thiohydantoins targeting the growth hormone secretagogue receptor” (Bioorg Med Chem Lett, 2004).

Target: Growth hormone secretagogue receptor type 1 (Homo sapiens, UniProt Q92847)
Experiment: Inhibition of ghrelin binding to Growth hormone secretagogue receptor expressed in BHK cells
Type: cell-based
Summary of the method: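 Competition binding against ¹²⁵I-ghrelin at the human GHS receptor expressed in BHK cells. Values are displacement of the radiolabelled ghrelin tracer by the test compounds.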

Growth hormone secretagogue receptor type 1, sequence (Q92847 whole entry): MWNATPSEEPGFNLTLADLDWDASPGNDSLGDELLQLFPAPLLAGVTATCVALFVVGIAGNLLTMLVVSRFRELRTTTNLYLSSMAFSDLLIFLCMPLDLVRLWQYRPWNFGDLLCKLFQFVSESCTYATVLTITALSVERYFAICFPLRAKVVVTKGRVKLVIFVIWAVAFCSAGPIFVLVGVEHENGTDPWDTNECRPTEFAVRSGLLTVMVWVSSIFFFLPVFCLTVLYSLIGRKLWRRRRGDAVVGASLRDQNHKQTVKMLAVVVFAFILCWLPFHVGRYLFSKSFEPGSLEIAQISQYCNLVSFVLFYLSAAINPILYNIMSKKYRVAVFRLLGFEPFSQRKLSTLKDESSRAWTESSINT

| Compound | IC50 |
| --- | --- |
| O=C1[C@H](CCc2ccccc2)N(Cc2ccc(-c3ccccc3-c3nn[nH]n3)cc2)C(=S)N1CCCN1CCOCC1 | 45 µM |
| O=C1[C@H](CCc2ccccc2)N(Cc2cc(-c3ccccc3-c3nn[nH]n3)cs2)C(=O)N1CCCN1CCCCC1 | 1.3 µM |
| CN(C)C(=O)CCN1C(=O)[C@H](CCc2ccccc2)N(Cc2ccc(-c3ccccc3-c3nn[nH]n3)cc2)C1=O | > 100 µM |
| CN(C)CCCN1C(=O)[C@H](Cc2ccccc2)N(Cc2ccc(-c3ccccc3-c3nn[nH]n3)cc2)C1=S | 35 µM |
| O=C1[C@H](CCc2ccccc2)N(Cc2ccc(-c3ccccc3-c3nn[nH]n3)cc2)C(=O)N1CCCN1CCCC1 | 1.1 µM |
| CN(C)CCCN1C(=O)[C@H](c2ccccc2)N(Cc2ccc(-c3ccccc3-c3nn[nH]n3)cc2)C1=S | 35 µM |
| CN(C)c1ccc(N2C(=O)[C@H](CCc3ccccc3)N(Cc3ccc(-c4ccccc4-c4nn[nH]n4)cc3)C2=S)cc1 | > 100 µM |
| CN(C)CCCN1C(=O)[C@H](CCc2ccccc2)N(Cc2ccc(-c3ccccc3-c3nn[nH]n3)cc2)C1=S | 8.2 µM |
| O=C1[C@H](Cc2c[nH]c3ccccc23)N(Cc2ccc(-c3ccccc3-c3nn[nH]n3)cc2)C(=O)N1C1CCNCC1 | 50 µM |
| O=C1[C@H](CCc2ccccc2)N(Cc2ccc(-c3ccccc3-c3nn[nH]n3)cc2F)C(=O)N1CCCN1CCCCC1 | 1.6 µM |
| O=C1[C@H](CCc2ccccc2)N(Cc2ccc(-c3ccccc3-c3nn[nH]n3)s2)C(=O)N1CCCN1CCCCC1 | 15 µM |
| CN(C)CCCN1C(=O)[C@H](CCc2ccccc2)N(Cc2ccc(-c3ccccc3-c3nn[nH]n3)cc2)C1=O | 4 µM |
| NCCCN1C(=O)[C@H](CCc2ccccc2)N(Cc2ccc(-c3ccccc3-c3nn[nH]n3)cc2)C1=O | > 100 µM |
| O=C1[C@H](CCc2ccccc2)N(Cc2ccc(-c3ccccc3-c3nn[nH]n3)cc2)C(=O)N1CCCN1CCCCC1 | 0.6 µM |
